# Tcruzi prolif = blocks T. cruzi growth in NIH3T3 culture | 5.9% of 77,000 active | inhibition, % at 8.34 µM | T. cruzi beta-gal in NIH3T3, GalScreen luminescence, 90 h | AID 624255;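 active means mean inhibition above about 93%, with at least 55% of replicates each passing it, limit read from the data, passing the limit was not always enough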
# KDM4C inh = blocks human GASC-1 (KDM4C) demethylase activity | 0.15% of 96,000 active | inhibition, % at 12.5 µM | Q9H3R0 | GST-KDM4C 2-372, H3K9me3 peptide, LANCE TR-FRET;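 active means mean replicate inhibition above about 25%, with at least 55% of replicates also reaching it, limit read from the data, passing the limit was not always enough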
# Target sequence (Q9H3R0 2-372 limits assumed): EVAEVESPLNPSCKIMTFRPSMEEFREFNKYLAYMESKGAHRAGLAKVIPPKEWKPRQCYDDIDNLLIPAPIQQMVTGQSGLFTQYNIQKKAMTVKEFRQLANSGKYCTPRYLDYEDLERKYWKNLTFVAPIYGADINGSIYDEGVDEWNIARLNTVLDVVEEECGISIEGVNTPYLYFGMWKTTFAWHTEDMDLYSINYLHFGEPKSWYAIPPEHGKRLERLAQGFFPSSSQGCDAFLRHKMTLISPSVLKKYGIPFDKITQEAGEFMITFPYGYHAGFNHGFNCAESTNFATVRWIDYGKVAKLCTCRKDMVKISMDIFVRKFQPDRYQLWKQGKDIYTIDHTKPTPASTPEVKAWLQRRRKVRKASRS
#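 System: N-terminal GST-fused human GASC-1 (KDM4C) fragment, residues 2-372 / Amount: 10 nM GST-KDM4C in enzyme reaction / Also added: H3K9me3 peptide with Fe(II)/2OG / Times: 30 min demethylation and 1 h detection at room temperature / Signal: LANCE TR-FRET / Read-out basis: Fall in 671/618 emission ratio as inhibition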
# Pf Dd2 growth = inhibitors of Plasmodium falciparum Dd2 growth. P. falciparum Dd2 growth, SYBR Green, 72 h; active compounds read low. activity change, % at 10 µM. 2.3% of 94,000 active. AID 1159554; in the data active means activity change below about -80%
# IDH1 R132H inh = inhibitors of human IDH1 R132H. O75874. inhibition, % at 10 µM. 0.18% of 70,000 active. IDH1 R132H reductase, diaphorase/resazurin fluorescence, 60 min; in the data active means inhibition above about 34%;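 further: 0% = DMSO and 100% = no enzyme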
# Active calls of the source: *; · = no result shown. The list is not random: actives were taken first. Their share in the collection is about 5.8%.
SMILES,Tcruzi prolif,KDM4C inh,Pf Dd2 growth,IDH1 R132H inh
C[C@@H]1CCCCO[C@H](CN(C)CC2CCCCC2)[C@H](C)CN([C@@H](C)CO)C(=O)c2cc(NC(=O)Nc3cccc4ccccc34)ccc2O1,120.7,-0.2,-88.1*,·
COc1ccc(S(=O)(=O)N(C)C[C@@H]2OCCCC[C@H](C)Oc3ccc(NC(=O)C4CCCCC4)cc3C(=O)N([C@@H](C)CO)C[C@H]2C)cc1,80.6,-0.1,-77.8,·
C[C@@H]1CN([C@@H](C)CO)S(=O)(=O)c2ccc(-c3ccc(F)cc3)cc2O[C@H]1CN(C)CC1CC1,·,·,-24.9,0.1
CCC(=O)N1CC(=O)N2[C@@H](CO)[C@H](c3ccc(C#CCc4ccccc4)cc3)[C@@H]2C1,·,2.8,-84.5*,·
C[C@@H]1CN([C@H](C)CO)C(=O)c2cc(NC(=O)Nc3ccc(C(F)(F)F)cc3)ccc2O[C@H]1CN(C)Cc1ccc2c(c1)OCO2,-8.3,1.0,18.6,·
CCS(=O)(=O)N1CC2(C1)[C@H](c1ccccc1)[C@@H](CO)N2CCC(F)(F)F,·,-2.1,21.8,·
COc1ccc2c3c(n(C)c2c1)[C@H](CO)N(Cc1ccncc1)CC31CCN(C(=O)Cc2ccncc2)CC1,·,0.0,-87.4*,·
COc1ccc(S(=O)(=O)Nc2ccc3c(c2)C(=O)N([C@H](C)CO)C[C@H](C)[C@@H](CN(C)S(=O)(=O)c2ccc(C)cc2)OCCCC[C@@H](C)O3)cc1,·,-0.4,-41.0,-1.6
C[C@H]1CN([C@@H](C)CO)C(=O)Cc2cc(NC(=O)CCC(F)(F)F)ccc2O[C@H]1CN(C)C(=O)Nc1cccc2ccccc12,11.5,0.4,-15.5,-1.7
C[C@H]1CN([C@@H](C)CO)C(=O)Cc2cc(N(C)C)ccc2O[C@@H]1CN(C)S(=O)(=O)c1cn(C)cn1,24.1,4.0,-5.0,-3.3
COC(=O)[C@@H]1[C@@H](CO)[C@@H]2Cn3c(cccc3=O)[C@@H]2N1CC1CCCC1,·,7.8,-2.8,·
CO[C@@H]1CN(C)C(=O)c2cc(NC(=O)Nc3cccc(Cl)c3)ccc2OC[C@@H](C)NC[C@@H]1C,-5.2,0.1,-84.8*,0.2
COc1ccccc1C#Cc1ccc([C@@H]2[C@@H](C#N)N(C(=O)C3CCC3)[C@@H]2CO)cc1,80.2,-2.0,-11.3,·
COCC(=O)N1CC2(C1)CN(Cc1ccccn1)[C@@H](CO)c1[nH]c3cc(OC)ccc3c12,·,-2.4,-82.2*,·
CN(C)c1ccc2c(c1)[C@@H]1C[C@@H](CC(=O)NCc3cc(F)ccc3F)O[C@H](CO)[C@@H]1O2,36.3,5.0,-35.7,-2.9
O=C(C[C@@H]1CC[C@@H]2[C@H](COC[C@@H](O)CN2C(=O)c2ccccc2F)O1)NCc1ccc(-c2ccccc2)cc1,·,0.5,-86.2*,·
COc1ccc(S(=O)(=O)N(C)C[C@H]2OCCCC[C@H](C)Oc3ccc(NC(=O)Nc4cccc5ccccc45)cc3C(=O)N([C@H](C)CO)C[C@H]2C)cc1,80.3,-3.6,-86.1*,·
C[C@@H]1CN([C@H](C)CO)C(=O)c2cc(NC(=O)Nc3cccc4ccccc34)ccc2O[C@@H](C)CCCCO[C@@H]1CN(C)S(=O)(=O)c1ccc(F)cc1,7.9,-0.4,-87.2*,·
CCCN1C[C@H](C)[C@@H](OC)CN(C)C(=O)c2cc(NC(=O)Nc3cccc(F)c3)ccc2OC[C@H]1C,-12.8,3.3,-82.1*,·
CCCC(=O)N1CC2(C1)CN(Cc1ccccc1F)[C@H](CO)c1c2c2ccc(OC)cc2n1C,·,-0.3,-86.9*,·
COc1ccc(S(=O)(=O)N(C)C[C@H]2Oc3cc(C#CC4CCCC4)ccc3S(=O)(=O)N([C@H](C)CO)C[C@@H]2C)cc1,67.9,1.9,-56.4,-0.4
C[C@@H]1CN([C@@H](C)CO)C(=O)c2cccc(NC(=O)CCCCCC(=O)Nc3ccccc3N)c2O[C@@H]1CN(C)C(=O)Nc1ccc(F)cc1,·,-1.1,-86.4*,·
O=C(C[C@H]1CC[C@@H]2[C@H](COC[C@H](O)CN2CCC(F)(F)F)O1)N1CCC(Cc2ccccc2)CC1,53.3,-1.0,19.5,·
C[C@H](O)C#Cc1ccc2c(c1)O[C@@H](CN(C)C(=O)Nc1ccccc1)[C@H](C)CN([C@@H](C)CO)S2(=O)=O,66.9,·,-25.2,·

# Screening data deposited in PubChem by Broad Institute.
